Measurements: ChEMBL document CHEMBL1125194, “Probing the bradykinin receptor: mapping the geometric topography using ethers of hydroxyproline in novel peptides” (J Med Chem, 1991)

How the values were obtained:
[1] = Antagonistic activity of compound was measured for bradykinin receptor in guinea pig ileum; format: functional, tissue-based; settings: Cavia porcellus, read-out: pA2 (converted)
How it was run: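 Guinea pig ileal longitudinal muscle strips, which express only B2 receptors. Cumulative bradykinin dose-response curves were run without and with increasing antagonist concentrations (0.1-0.3 μM), and antagonism was expressed as pA2. Agonist activity was also checked at concentrations up to 10 μM.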

[2] = Binding affinity of compound was measured for bradykinin receptor in guinea pig ileum; format: tissue-based, Cavia porcellus
[3] = Antagonistic activity of compound was measured in SV-T2 cells; format: functional, cell-based; settings: Mus musculus, read-out: pA2 (converted)
How it was run: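 SV-T2 fibroblasts, which express only B2 receptors. Antagonism of bradykinin-stimulated prostaglandin synthesis was measured and expressed as pA2. Agonist activity was also checked at concentrations up to 10 μM.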

CO[C@@H]1C[C@@H](C(=O)N2Cc3ccccc3CC2C(=O)N[C@@H](CCCN=C(N)N)C(=O)O)N(C(=O)[C@H](CO)NC(=O)[C@@H](NC(=O)CNC(=O)[C@@H]2C[C@H](O)CN2C(=O)[C@@H]2CCCN2C(=O)[C@H](CCCN=C(N)N)NC(=O)[C@H](N)CCCN=C(N)N)c2cccs2)C1 (stereo partly drawn)
Kb [1]: 186 nM
Ki [2]: 2.12 nM
Kb [3]: 3.98 nM

CCCO[C@@H]1C[C@@H](C(=O)N2Cc3ccccc3C[C@H]2C(=O)N[C@@H](CCCN=C(N)N)C(=O)O)N(C(=O)[C@H](CO)NC(=O)[C@@H](NC(=O)CNC(=O)[C@@H]2C[C@H](O)CN2C(=O)[C@@H]2CCCN2C(=O)[C@H](CCCN=C(N)N)NC(=O)[C@H](N)CCCN=C(N)N)c2cccs2)C1
Kb [1]: 24.5 nM
Ki [2]: 0.77 nM
Kb [3]: 1.58 nM

CCCO[C@@H]1C[C@@H](C(=O)N2C3CCCCC3C[C@H]2C(=O)N[C@@H](CCCN=C(N)N)C(=O)O)N(C(=O)[C@H](CO)NC(=O)[C@@H](NC(=O)CNC(=O)[C@@H]2C[C@H](O)CN2C(=O)[C@@H]2CCCN2C(=O)[C@H](CCCN=C(N)N)NC(=O)[C@H](N)CCCN=C(N)N)c2cccs2)C1 (stereo partly drawn)
Kb [1]: 2.88 nM
Ki [2]: 0.16 nM
Kb [3]: 0.251 nM

CO[C@H]1C[C@@H](C(=O)N2Cc3ccccc3C[C@H]2C(=O)N[C@@H](CCCN=C(N)N)C(=O)O)N(C(=O)[C@H](CO)NC(=O)[C@@H](NC(=O)CNC(=O)[C@@H]2C[C@H](O)CN2C(=O)[C@@H]2CCCN2C(=O)[C@H](CCCN=C(N)N)NC(=O)[C@H](N)CCCN=C(N)N)c2cccs2)C1
Kb [1]: 8910 nM
Ki [2]: 102 nM
Kb [3]: 251 nM

CCCO[C@H]1C[C@@H](C(=O)N2Cc3ccccc3C[C@H]2C(=O)N[C@@H](CCCN=C(N)N)C(=O)O)N(C(=O)[C@H](CO)NC(=O)[C@@H](NC(=O)CNC(=O)[C@@H]2C[C@H](O)CN2C(=O)[C@@H]2CCCN2C(=O)[C@H](CCCN=C(N)N)NC(=O)[C@H](N)CCCN=C(N)N)c2cccs2)C1
Kb [1]: 5750 nM
Ki [2]: 144 nM
Kb [3]: 158 nM

NC(N)=NCCC[C@@H](N)C(=O)N[C@@H](CCCN=C(N)N)C(=O)N1CCC[C@H]1C(=O)N1C[C@H](O)C[C@H]1C(=O)NCC(=O)N[C@@H](Cc1ccccc1)C(=O)N[C@@H](CO)C(=O)N[C@H](Cc1ccccc1)C(=O)N[C@@H](Cc1ccccc1)C(=O)N[C@@H](CCCN=C(N)N)C(=O)O
Kb [1]: 1510 nM
Ki [2]: 57.9 nM
Kb [3]: 10 nM
